Experiment [1] concerns Rattus norvegicus. As to the kind of experiment: In vivo antagonist activity was measured as forepaw treading(FT) in a behavioral response test in reserpinized rats at 3 mg/kg(sc) dose. The class given is functional. In short, it runs like this:
(§1)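 Male Wistar rats given reserpine 18 h before use. Test compound or vehicle given 15 min before 8-OH-DPAT (0.25 mg/kg sc). Starting 3 min after agonist, forepaw treading and flat body posture scored every 3 min for 15 min on a ranked intensity scale. Doses expressed as free base. Mean ± SEM; Mann–Whitney U-test against vehicle control.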

Experiment [2] has as its target D(2) dopamine receptor (Rattus norvegicus, UniProt P61169). As to the kind of experiment: Binding affinity against dopamine receptor D2 on rat striatum using [3H]spiperone as radioligand. The class given is tissue-based.
The target of experiment [3] is T1, 5-hydroxytryptamine receptor 1A (Homo sapiens) (UniProt P08908).
T1 sequence (whole entry): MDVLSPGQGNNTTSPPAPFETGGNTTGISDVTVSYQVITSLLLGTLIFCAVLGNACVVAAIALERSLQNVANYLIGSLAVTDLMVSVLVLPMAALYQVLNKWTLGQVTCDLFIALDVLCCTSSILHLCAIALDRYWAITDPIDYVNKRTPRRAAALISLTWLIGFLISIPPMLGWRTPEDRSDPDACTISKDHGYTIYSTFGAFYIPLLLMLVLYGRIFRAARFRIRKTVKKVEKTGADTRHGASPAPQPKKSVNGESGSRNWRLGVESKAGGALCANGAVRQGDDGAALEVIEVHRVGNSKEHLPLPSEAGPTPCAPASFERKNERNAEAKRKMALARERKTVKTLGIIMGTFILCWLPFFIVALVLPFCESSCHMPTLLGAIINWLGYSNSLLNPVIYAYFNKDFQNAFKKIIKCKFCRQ
As to the kind of experiment: Antagonist activity against CHO cells expressing the human 5-hydroxytryptamine 1A receptor in a forskolin stimulated adenylate cyclase (FSC) assay. In kind it is functional, cell-based.

For experiment [4], the system named is Rattus norvegicus. As to the kind of experiment: In vivo antagonist activity was measured as flat body posture (FBP) in a behavioral response test in reserpinized rats at 1 mg/kg(sc) dose. The class given is functional. In short, it runs like this:
as §1

The nature of experiment [5]: Binding affinity (Ki) ratio of D2 receptor of rat striatum and 5-HT1A receptor of rat hippocampus. In kind it is tissue-based.
For experiment [6], the system named is Rattus norvegicus. As to the kind of experiment: In vivo antagonist activity was measured as flat body posture (FBP) in a behavioral response test in reserpinized rats at 3 mg/kg(sc) dose. The class given is functional. The procedure, abridged:
as §1

The test system of experiment [7] is Rattus norvegicus. As to the kind of experiment: In vivo antagonist activity was measured as forepaw treading(FT) in a behavioral response test in reserpinized rats upon subcutaneous administration. In kind it is functional. The procedure, abridged:
as §1

Experiment [8] concerns Rattus norvegicus. As to the kind of experiment: In vivo antagonist activity was measured as forepaw treading(FT) in a behavioral response test in reserpinized rats at 1 mg/kg(sc) dose. In kind it is functional. The procedure, abridged:
as §1

The test system of experiment [9] is Rattus norvegicus. As to the kind of experiment: In vivo antagonist activity was measured as flat body posture (FBP) in a behavioral response test in reserpinized rats upon subcutaneous administration. The class given is functional. The procedure, abridged:
as §1

In experiment [10] the target is Serotonin 1a (5-HT1a) receptor/Adrenergic receptor alpha-1 (Rattus norvegicus) (UniProt P15823+P23944+P43140+P19327). As to the kind of experiment: Selectivity for 5-HT1A receptor of rat hippocampus and alpha-1 adrenergic receptor of rat cortex. The class given is tissue-based.
The target of experiment [11] is T2, 5-hydroxytryptamine receptor 1A (Rattus norvegicus, UniProt P19327).
T2 sequence (P19327 whole entry): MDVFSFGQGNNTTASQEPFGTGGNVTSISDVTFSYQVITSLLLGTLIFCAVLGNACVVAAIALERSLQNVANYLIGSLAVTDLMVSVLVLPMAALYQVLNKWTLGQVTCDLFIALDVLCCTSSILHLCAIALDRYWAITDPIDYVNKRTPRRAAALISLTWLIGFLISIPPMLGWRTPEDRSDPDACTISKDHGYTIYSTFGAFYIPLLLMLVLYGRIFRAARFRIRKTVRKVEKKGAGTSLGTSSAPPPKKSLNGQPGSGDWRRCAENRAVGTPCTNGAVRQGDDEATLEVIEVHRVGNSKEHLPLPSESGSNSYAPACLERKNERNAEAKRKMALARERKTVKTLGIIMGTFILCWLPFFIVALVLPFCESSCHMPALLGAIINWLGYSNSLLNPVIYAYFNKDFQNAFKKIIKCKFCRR
As to the kind of experiment: Binding affinity against 5-hydroxytryptamine 1A receptor on rat hippocampus using [3H]8-OH-DPAT as radioligand. In kind it is tissue-based.

Experiment [12] has as its target T3, Adrenergic receptor alpha-1 (Rattus norvegicus, UniProt P15823+P23944+P43140).
T3 sequence (P15823 whole entry): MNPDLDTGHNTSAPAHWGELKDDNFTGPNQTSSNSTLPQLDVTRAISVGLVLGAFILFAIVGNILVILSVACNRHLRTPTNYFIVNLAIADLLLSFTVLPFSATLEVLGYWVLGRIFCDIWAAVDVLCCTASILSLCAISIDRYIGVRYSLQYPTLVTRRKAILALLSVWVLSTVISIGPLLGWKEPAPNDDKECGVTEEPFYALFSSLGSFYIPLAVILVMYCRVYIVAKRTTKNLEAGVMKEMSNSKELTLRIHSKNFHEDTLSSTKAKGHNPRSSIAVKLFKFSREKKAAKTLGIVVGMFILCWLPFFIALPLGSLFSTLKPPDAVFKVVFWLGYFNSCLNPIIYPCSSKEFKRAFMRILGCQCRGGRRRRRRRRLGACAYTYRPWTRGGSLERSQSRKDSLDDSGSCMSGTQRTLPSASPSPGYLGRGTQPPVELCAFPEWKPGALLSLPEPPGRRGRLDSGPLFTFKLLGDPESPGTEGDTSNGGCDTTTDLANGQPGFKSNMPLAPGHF
T3 sequence (P23944 whole entry): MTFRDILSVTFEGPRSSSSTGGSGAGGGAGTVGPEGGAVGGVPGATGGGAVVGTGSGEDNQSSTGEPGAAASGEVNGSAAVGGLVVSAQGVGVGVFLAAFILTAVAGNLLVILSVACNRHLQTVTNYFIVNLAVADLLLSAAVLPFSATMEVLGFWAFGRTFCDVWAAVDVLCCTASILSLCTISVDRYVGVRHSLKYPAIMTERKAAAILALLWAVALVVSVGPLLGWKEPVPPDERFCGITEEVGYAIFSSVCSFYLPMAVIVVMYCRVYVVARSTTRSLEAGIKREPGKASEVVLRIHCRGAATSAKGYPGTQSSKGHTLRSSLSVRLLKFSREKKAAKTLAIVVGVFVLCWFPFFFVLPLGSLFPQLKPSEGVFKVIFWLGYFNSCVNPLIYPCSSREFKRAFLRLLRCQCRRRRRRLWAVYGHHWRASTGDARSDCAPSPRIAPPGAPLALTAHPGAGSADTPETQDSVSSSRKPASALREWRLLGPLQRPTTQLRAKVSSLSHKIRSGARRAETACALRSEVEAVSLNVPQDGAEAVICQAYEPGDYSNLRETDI
T3 sequence (P43140 whole entry): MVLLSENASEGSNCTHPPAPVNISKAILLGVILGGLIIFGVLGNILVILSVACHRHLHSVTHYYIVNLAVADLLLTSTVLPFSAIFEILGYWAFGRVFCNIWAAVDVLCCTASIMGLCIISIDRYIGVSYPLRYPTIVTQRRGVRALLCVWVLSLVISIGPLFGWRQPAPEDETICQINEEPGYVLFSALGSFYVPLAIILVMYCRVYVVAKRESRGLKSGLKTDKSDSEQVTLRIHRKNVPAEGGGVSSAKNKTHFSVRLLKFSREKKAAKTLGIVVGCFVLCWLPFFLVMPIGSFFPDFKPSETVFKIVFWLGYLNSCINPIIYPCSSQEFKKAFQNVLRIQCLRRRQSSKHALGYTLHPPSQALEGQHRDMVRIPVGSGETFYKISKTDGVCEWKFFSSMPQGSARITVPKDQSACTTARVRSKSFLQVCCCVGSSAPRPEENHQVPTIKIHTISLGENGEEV
As to the kind of experiment: Binding affinity against alpha-1 adrenergic receptor on rat cortex using [3H]-prazosin as radioligand. In kind it is tissue-based, Brain.

The test system of experiment [13] is Rattus norvegicus. As to the kind of experiment: in vivo antagonist activity was measured as flat body posture (FBP) in a behavioral response test in reserpinized rats at 3 mg/kg(sc) dose. In kind it is functional. The procedure, abridged: (§2)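 Male Wistar rats given reserpine 18 h beforehand. Test compound or vehicle given sc; 15 min later 8-OH-DPAT 0.25 mg/kg sc. Forepaw treading and flat body posture scored on a ranked intensity scale every 3 min for 15 min, starting 3 min after 8-OH-DPAT. Doses as free base; mean ± SEM, Mann–Whitney U-test against vehicle controls.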

Experiment [14] has as its system Rattus norvegicus. As to the kind of experiment: in vivo antagonist activity was measured as forepaw treading(FT) in a behavioral response test in reserpinized rats upon subcutaneous administration. In kind it is functional. In short, it runs like this:
as §2

For experiment [15], the system named is Rattus norvegicus. As to the kind of experiment: in vivo antagonist activity was measured as flat body posture (FBP) in a behavioral response test in reserpinized rats at 1 mg/kg(sc) dose. In kind it is functional. In short, it runs like this: as §2
The test system of experiment [16] is Rattus norvegicus. As to the kind of experiment: in vivo antagonist activity was measured as forepaw treading(FT) in a behavioral response test in reserpinized rats at 3 mg/kg(sc) dose. In kind it is functional. In short, it runs like this: as §2
Experiment [17] has as its system Rattus norvegicus. As to the kind of experiment: in vivo antagonist activity was measured as forepaw treading(FT) in a behavioral response test in reserpinized rats at 1 mg/kg(sc) dose. The class given is functional. The procedure, abridged:
as §2

For experiment [18], the system named is Rattus norvegicus. As to the kind of experiment: in vivo antagonist activity was measured as flat body posture (FBP) in a behavioral response test in reserpinized rats upon subcutaneous administration. The class given is functional. In short, it runs like this: as §2

D(2) dopamine receptor, sequence (P61169 whole entry): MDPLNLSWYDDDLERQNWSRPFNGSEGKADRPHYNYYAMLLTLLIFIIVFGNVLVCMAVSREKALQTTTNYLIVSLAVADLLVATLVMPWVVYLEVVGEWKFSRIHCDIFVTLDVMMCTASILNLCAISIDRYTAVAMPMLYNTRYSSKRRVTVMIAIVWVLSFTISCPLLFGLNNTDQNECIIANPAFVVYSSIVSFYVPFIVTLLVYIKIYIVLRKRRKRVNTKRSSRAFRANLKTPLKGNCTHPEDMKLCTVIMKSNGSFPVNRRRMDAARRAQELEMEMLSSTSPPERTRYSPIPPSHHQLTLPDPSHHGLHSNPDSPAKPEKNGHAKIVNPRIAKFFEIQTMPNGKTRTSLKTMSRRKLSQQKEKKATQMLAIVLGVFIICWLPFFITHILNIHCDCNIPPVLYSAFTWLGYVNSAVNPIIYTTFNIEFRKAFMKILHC

Regarding `COc1ccc(CCCCNCCOc2cc(F)cc3c2OCC=C3)cc1`, the Behavior score in experiment [1] was determined as 0; in experiment [4], 3.7; in experiment [6] it was 2.8; in experiment [7] it was 11.8; in experiment [8] it was 1.3; in experiment [9], 11.8. Moreover, the inhibitory constant (Ki) is 0.288 nM in experiment [2], 0.159 nM in experiment [11] and 8.31 nM in experiment [12]. The FSC recovery in experiment [3] stood at 109%. Further, the Ratio in experiment [5] came to 1.8. This compound showed a Selectivity in [10] of 52.

With `O=C1CCOc2c(OCCNCCCCc3ccc4c(c3)CCO4)cc(F)cc21`, the Behavior score in experiment [1] amounted to 1.2; in [4] it was 6.8; in [6], 3.8; in [7], 10.1; in experiment [8], 4; in experiment [9], 12.3. For the same compound, the Ki in experiment [2] was determined as 49.6 nM; in [11], 4.19 nM; in experiment [12], 169 nM. In addition, the FSC recovery in experiment [3] turned out to be 68%. In experiment [5], the Ratio was 12. Also, the Selectivity in [10] was 40.

Consider `CCCN(CCC)[C@H]1CCc2c(F)ccc(O)c2C1`, for which the Behavior score in experiment [13] is 1.8; in [14] it was 9.9; in experiment [15] it was 3.5; in experiment [16], 0.5; in experiment [17], 1.3; in experiment [18], 12.6. The compound further registered a Selectivity in experiment [10] of 130.

Take `COc1ccc(CCCCNCCOc2cc(F)cc3c2OCCC3=O)cc1`: the Behavior score in [1] was 1.3; in experiment [4], 6; in [6], 2.3; in [7], 10.2; in [8], 3.8; in [9], 11.3. Also, the Ki is 62.3 nM in experiment [2], 3.07 nM in [11] and 203 nM in experiment [12]. This compound came in with an FSC recovery in experiment [3] of 59%. The Ratio in [5] is 20. The compound also registered a Selectivity in experiment [10] of 66.

As for `O=C1CCOc2c(OCCNCCCCc3ccc4c(c3)OCO4)cc(F)cc21`, the Behavior score is listed as 1.5 in experiment [1]; 5.3 in experiment [4]; 3 in experiment [6]; 7.8 in experiment [7]; 3 in [8]; 9.7 in [9]. The inhibition constant (Ki) in experiment [2] stood at 42.1 nM; in experiment [11], 2.67 nM; in experiment [12], 209 nM. This compound returned an FSC recovery in experiment [3] of 55%. Besides, the Ratio in experiment [5] stood at 16. The Selectivity in [10] came out at 78.

Consider `COc1ccc(CCCCNCCOc2cc(F)cc3c2OCCC3O)cc1` (stereo in doubt; 34), for which the Behavior score in [1] came to 1.8; in experiment [4], 6.8; in experiment [6], 4; in experiment [7] it was 8.6; in experiment [8] it was 3.3; in experiment [9], 12.4. Further, the Ki in experiment [2] came to 0.724 nM; in [11] it was 0.716 nM; in experiment [12], 10.4 nM.

The Ki is the dissociation constant of the complex between target and ligand, obtained from inhibition or displacement. High values mean lower affinity, low ones higher affinity.
